Measured values as given in ChEMBL document CHEMBL3758106, “Antitumor Activity of Americanin A Isolated from the Seeds of Phytolacca americana by Regulating the ATM/ATR Signaling Pathway and the Skp2-p27 Axis in Human Colon Cancer Cells” (J Nat Prod, 2015).
Active and inactive are the calls of the source. The calls are words filed in the database; no cut-off is given here.

What was measured:
[1] = Downregulation of phosphorylated cyclin B1 at Ser147 expression in human HCT116 cells at 7.5 to 30 uM after 24 hrs by Western blot analysis; type: functional, cell-based; details: HCT-116
Outline: (§1)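 HCT116 cells exposed 24 h in complete medium; lysed in RIPA buffer (pH 8.0), protein by BCA, equal loads run on 8–13% SDS-PAGE, PVDF transfer, blocked in 5% BSA/TBST, primary antibodies overnight at 4 °C, HRP secondaries 2 h RT, ECL detection; β-actin as loading control.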

HCT-116 [2] = experiment: Antiproliferative activity against human HCT116 cells after 5 to 40 uM by SRB assay; type: functional, cell-based; details: TDE = time-dependent effect
HCT-116 [3] = experiment: Induction of cell cycle arrest in human HCT116 cells assessed as accumulation at S phase at 30 uM after 24 hrs by propidium iodide staining-based flow cytometric analysis in presence of RNase A (reference value: 13.4%); type: functional
HCT-116 [4] = experiment: Induction of cell cycle arrest in human HCT116 cells assessed as accumulation at S phase at 15 uM after 24 hrs by propidium iodide staining-based flow cytometric analysis in presence of RNase A (reference value: 13.4%); type: functional
HCT-116 [5] = experiment: Induction of apoptosis in human HCT116 cells assessed as cleaved PARP level at 30 uM up to 24 hrs by Western blot analysis; type: functional, cell-based
[6] = Downregulation of cyclin A expression in human HCT116 cells at 7.5 to 30 uM after 24 hrs by Western blot analysis; type: functional, cell-based; details: HCT-116; outline: as §1
[7] = Downregulation of cyclin B1 expression in human HCT116 cells at 7.5 to 30 uM after 24 hrs by Western blot analysis; type: functional, cell-based; details: HCT-116; outline: as §1
MRC5 = experiment: Cytotoxicity against human MRC5 cells after 24 to 72 hrs by SRB assay; type: cell-based
Outline: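 Cells grown in 96-well plates (RPMI 1640; MRC-5 in MEM, 10% FBS, antibiotics) with compound […]; fixed in 10% TCA 30 min at 4 °C, stained 0.4% SRB in 1% acetic acid 1 h, dye dissolved in 10 mM Tris pH 10.0, A515 read; viability as % of solvent control, IC50 by nonlinear regression; mean of three independent experiments.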

HCT-116 [8] = experiment: Induction of apoptosis in human HCT116 cells assessed as late apoptotic cells at 30 uM after 48 hrs by annexin V-FITC/propidium iodide staining-based flow cytometric analysis in presence of NAC (reference value: 7.2%); type: functional
[9] = Decrease in phosphorylated p27 expression at Thr187 in human HCT116 cells after 24 hrs by western blot analysis; type: functional, cell-based; details: HCT-116; outline: as §1
Mus musculus [10] = experiment: Upregulation of p27 in human HCT116 cells xenografted in nude mouse at 5 to 10 mg/kg, ip administered 3 times per week measured on day 41 by Western blot analysis; type: functional, organism-based; details: HCT-116
Outline: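 HCT116 xenografts in nude mice dosed ip at 5 or 10 mg/kg three times weekly to day 41. Portions of the excised frozen tumors were thawed on ice, homogenized in complete lysis buffer, protein quantified by Bradford, and p21, p27 and Skp2 assessed by Western blot with β-actin as internal control.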

HCT-116 [11] = experiment: Induction of apoptosis in human HCT116 cells assessed as late apoptotic cells at 30 uM after 48 hrs by annexin V-FITC/propidium iodide staining-based flow cytometric analysis (reference value: 7.2%); type: functional
[12] = Upregulation of phosphorylated ATR expression in human HCT116 cells at 1 hr by Western blot analysis; type: functional, cell-based; details: HCT-116
HCT-116 [13] = experiment: Induction of reactive oxygen species in human HCT116 cells at 30 uM after 48 hrs by DCFH-DA staining-based flow cytometric analysis (reference value: 5.1%); type: functional
Outline: (§2)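 HCT116 cells seeded overnight, then exposed to test compounds, alone or with NAC, for 48 h in complete medium. Loaded with 20 μM DCFH-DA for 30 min; intracellular ROS in 20 000 cells per group read by flow cytometry as histograms.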

Mus musculus [14] = experiment: Downregulation of Skp2 in human HCT116 cells xenografted in nude mouse at 5 to 10 mg/kg, ip administered 3 times per week measured on day 41 by Western blot analysis; type: functional, organism-based; details: HCT-116
Outline: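 Excised frozen xenograft tumours homogenised in lysis buffer; protein by Bradford assay, then Western blotting for Skp2 with β-actin as control.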

[15] = Downregulation of ATM expression in human HCT116 cells at 30 uM after 1 hr by Western blot analysis; type: functional, cell-based; details: HCT-116, TDE = time-dependent effect
Outline: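 HCT116 cells exposed for 1 h in complete medium; RIPA lysates quantified by BCA, equal protein separated on 8–13% SDS-PAGE, transferred to PVDF, probed with primary antibodies overnight at 4 °C and HRP secondaries, chemiluminescence read-out.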

[16] = Upregulation of ATM expression in human HCT116 cells at 1 hr by Western blot analysis; type: functional, cell-based; details: HCT-116
HCT-116 [17] = experiment: Induction of apoptosis in human HCT116 cells assessed as dead cells at 30 uM after 48 hrs by annexin V-FITC/propidium iodide staining-based flow cytometric analysis (reference value: 4.2%); type: functional
HCT-116 [18] = experiment: Induction of apoptosis in human HCT116 cells assessed as dead cells at 15 uM after 48 hrs by annexin V-FITC/propidium iodide staining-based flow cytometric analysis (reference value: 2%); type: functional
HCT-116 [19] = experiment: Induction of apoptosis in human HCT116 cells assessed as early apoptotic cells at 30 uM after 48 hrs by annexin V-FITC/propidium iodide staining-based flow cytometric analysis (reference value: 1.1%); type: functional
HCT-116 [20] = experiment: Induction of cell cycle arrest in human HCT116 cells assessed as accumulation at G0/G1 phase at 30 uM after 48 hrs by propidium iodide staining-based flow cytometric analysis in presence of RNase A (reference value: 54.3%); type: functional
HCT-116 [21] = experiment: Induction of morphological change in human HCT116 cells assessed as loss of contact with adjacent cells at 30 uM after 24 to 48 hrs by phase contrast microscopic analysis; type: functional, cell-based
Outline: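 HCT116 cells incubated with compound for 24 h, then viewed and photographed under phase-contrast microscopy; also examined at 48 h.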

[22] = Upregulation of p53 expression in human HCT116 cells at 7.5 to 30 uM after 24 hrs by Western blot analysis; type: functional, cell-based; details: HCT-116
HCT-116 [23] = experiment: Induction of apoptosis in human HCT116 cells assessed as viable cells at 30 uM after 48 hrs by annexin V-FITC/propidium iodide staining-based flow cytometric analysis (reference value: 87.4%); type: functional; details: HCT-116, 48 h, read-out: Activity
HCT-116 [24] = experiment: Induction of reactive oxygen species in human HCT116 cells after 48 hrs by DCFH-DA staining-based flow cytometric analysis; type: functional, cell-based; outline: as §2
HCT-116 [25] = experiment: Induction of apoptosis in human HCT116 cells assessed as early apoptotic cells at 30 uM after 48 hrs by annexin V-FITC/propidium iodide staining-based flow cytometric analysis in presence of NAC (reference value: 1.1%); type: functional
HCT-116 [26] = experiment: Induction of reactive oxygen species in human HCT116 cells at 15 uM after 48 hrs by DCFH-DA staining-based flow cytometric analysis (reference value: 5.1%); type: functional; outline: as §2
HCT-116 [27] = experiment: Induction of cell cycle arrest in human HCT116 cells assessed as accumulation at G2/M phase at 15 uM after 48 hrs by propidium iodide staining-based flow cytometric analysis in presence of RNase A (reference value: 19.7%); type: functional

## O=C/C=C/c1ccc2c(c1)O[C@@H](CO)[C@H](c1ccc(O)c(O)c1)O2 [AMERICANIN A]
[1]
  Activity: Active
HCT-116 [2]
  Activity: tde
HCT-116 [3]
  Activity: 18.4%
HCT-116 [4]
  Activity: 17.9%
HCT-116 [5]
  Activity: Active
[6]
  Activity: Active
[7]
  Activity: Active
MRC5
  IC50: > 100 µM
HCT-116 [8]
  Activity: 18.9%
[9]
  Activity: Active
Mus musculus [10]
  Activity: Active
HCT-116 [11]
  Activity: 36.5%
[12]
  Activity: Dose-dependent effect
HCT-116 [13]
  Activity: 47.4%
Mus musculus [14]
  Activity: Active
[15]
  Activity: tde
[16]
  Activity: Dose-dependent effect
HCT-116 [17]
  Activity: 5.1%
HCT-116 [18]
  Activity: 0.4%
HCT-116 [19]
  Activity: 7%
HCT-116 [20]
  Activity: 16.4%
HCT-116 [21]
  Activity: Active
[22]
  Activity: Active
HCT-116 [23]
  viability at 30 µM: 51.4%
HCT-116 [24]
  Activity: Dose-dependent effect
HCT-116 [25]
  Activity: 2.7%
HCT-116 [26]
  Activity: 7.9%
HCT-116 [27]
  Activity: 20.3%
